According to the array DNA melting data of Ke et al. (doi:10.1101/2024.01.08.574731):

What was measured:
[1] = folding enthalpy; higher = less favourable; fluorescence melt of hairpins on a sequencing array, two-state fit; settings: sodium 0.088 M
Method in brief: (§1)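 With Cy3 and quencher oligos annealed, library hairpins on a sequenced MiSeq flow cell were imaged for Cy3 fluorescence in 50 mM Na-HEPES pH 8.0, 25 mM NaCl, in 2.5 °C steps up to 60 °C. Melting temperature and folding enthalpy were derived from bootstrapped two-state fits of signals normalised to pre-quench Cy3 and to control constructs. Four replicates were combined by inverse variance, with fitted temperatures raised by 9.35 °C to match UV melts.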

[2] = melting temperature; fluorescence melt of hairpins on a sequencing array, two-state fit, raised by 9.35 °C to match UV melts; settings: sodium 0.088 M
Method in brief: as §1

Sequence	folding enthalpy [1] [kcal/mol]	Tm [2] [°C]
GCATGCGAAAGCAAGTGC ((((((....)))..)))	-17.8	46.8
GATCTCTACGAGATC ((((((...))))))	-40	55.1
GAGACACCGAAAGGTCTC (((..(((....))))))	-20.4	42.2
GATCTTGATAAGATC ((((((...))))))	-21.6	43.6
GATCTCGCAAGAGATC ((((((....))))))	-37.5	67.3
CGATACGGAAACGTTTCG (((.(((....))).)))	-34.6	45.9
GTATCGCGAAAGCGCTAC (((.(((....))).)))	-18.4	47.9
GTGAGGGGAAACTCTCGC (.(((.(....).))).)	-24.9	37.2
GATCAATGCTTTGATC ((((((....))))))	-39.7	47.5
GCATGTCGAAAGACTTGC (((.(((....))).)))	-43.8	54.6
GATCGGATATCCGATC ((((((....))))))	-42.9	58.3
GTTCCCGAAAGGGGAAC ((((((....))).)))	-20.8	57.4
GATCACACCTGTGATC ((((((....))))))	-47.3	57.2
GTGATTGGAAACGATCAC (((((.(....).)))))	-44.9	47.9
GACATGCGAAAGCAAGTC (((.(((....))).)))	-25.5	53.3
CGAAGCGGAAACGCATCG (((.(((....))).)))	-27.5	51.5
AGAAACAGAAATGGTTCT ((((.((....)).))))	-22.8	33.1
GAGATTGGAAACAATTTC ((.((((....)))).))	-17.9	32.4
GATCGCAAAAGCGATC ((((((....))))))	-29.1	61.9
GCACCGCGAAAGCAGAGC ((.(.((....)).).))	-15.2	41.5
GGCTTCGAAAGAACCGCC ((((((....)))..)))	-21.1	47.4
GATCAAGCGATTGATC ((((((....))))))	-39.6	48
GCGGAGTCGAAAGACCGC (((..(((....))))))	-38	53.7

Sequence	folding enthalpy [1] [kcal/mol]	Tm [2] [°C]
GGAAAGGAAACTTTCC ((((((....))))))	-29.9	50
GCGATGTGTCGC ((((....))))	-28.6	57
GCTGTCGGAAACGACGGC ((.((((....)))).))	-34.2	64
GTGCCTCGAAAGAGTCAC (((.(((....))).)))	-29.5	50.4
GCCACCGGAAACGGTGAC (.(((((....))))).)	-14	48.8
GATCGATACCTCGATC ((((((....))))))	-35.1	53.1
GATCTAGTAATAGATC ((((((....))))))	-35.8	47.9
GTTATCGGAAACGATAGC (.(((((....))))).)	-21.5	43.4
GGAGCCGAAAGGCAATCC ((((((....)))..)))	-11.2	38
GCTCGGCGAAAGCGGTGC ((.(.((....)).).))	-13	57.6
GATTCGGGAAACCGGATC (((.(((....))).)))	-39.6	49.3
GCTAAGCGAAAGCCTGGC ((.(.((....)).).))	-17.9	35.5
GATGCTGGAAACAGCATC (((((((....)))))))	-41.2	66.9
CACAAGAAATTGTG (((((....)))))	-21.7	37.6
GGATGAGGAAACTCATTC (.(((((....))))).)	-23.7	41.6
GCTCGATCGAAAGATAGC (((..(((....))))))	-11.7	28.1
GGCCCTGGAAACGGGGTC (.(((.(....).))).)	-30.9	49
GGGTTACGAAAGTATCCC (((.(((....))).)))	-43.4	51.4
GGAGGCGAAAGCCTTCC ((((((....))).)))	-13.5	57.9
GCCGGGCGAAAGCGGGGC (((..((....))..)))	-22.9	63.3
GCGGCATCCGC ((((...))))	-17.9	54.8
GCATCGCGAAAGCTGTGC (((..((....))..)))	-21.1	45.8
GTAAGGGGAAACTCTTAC (((((.(....).)))))	-34.4	37.6

Sequence	folding enthalpy [1] [kcal/mol]	Tm [2] [°C]
GCGTCGCGAAAGCGCAGC ((..(((....)))..))	-19.9	57.5
GGCCCGGCGAAAGCCGCC (((..(((....))))))	-7.68	37
GACGACGAAAGTCGTGTC ((((((....)))..)))	-10.5	59.9
GTGATCGAAAGATCGCAC ((((((....)))..)))	-18.1	51.8
GCAAGGCGAAAGCTCTGC (((..((....))..)))	-21.5	43.7
GCTATTCGAAAGAAGAGC (((.(((....))).)))	-39.9	51.1
GGTTGGGGAAACCCAATC (.(((((....))))).)	-26.2	48.7
GTTTCCGAAAGGAATAAC ((((((....)))..)))	-12	30.2
GAAAGCCGAAAGGCGTTC (((.(((....))).)))	-12.3	52.3
GCCGTGCGAAAGCCAGGC (((..((....))..)))	-23.9	62.8
GTTTTGGGAAACCAAGAC ((.((((....)))).))	-24.6	39
GTTACCGGAAACAGTAAC (((((.(....).)))))	-17.2	32.8
GGGCTGGGAAACCGGCCC ((((.((....)).))))	-29.2	67.2
GCGACACGAAAGTGCGC (((.(((....))))))	-22.7	63.9
GGGACACCGAAAGGTCCC (((..(((....))))))	-27.7	51.4
GCAATCGAAAGATGTGC ((((((....))).)))	-25.5	39.5
GAGCGAACGAAAGTTCTC (((..(((....))))))	-9.38	27.4
GATCCAAACCTGGATC ((((((....))))))	-40.8	49.8
GGGAACGCGAAAGCGCCC (((..(((....))))))	-16.4	46.5
GCAAGGGGAAACCCTCAC (..((((....))))..)	-9.15	25.2
GCTTACGGAAACGTAAAC (.(((((....))))).)	-17.9	33.3
GAGCCTGGAAACAGGTTC ((.((((....)))).))	-27.2	49.5
GTTCTTGGAAACGAGAAC (((((.(....).)))))	-28.6	43.6

Sequence	folding enthalpy [1] [kcal/mol]	Tm [2] [°C]
GCATCTTCGAAAGAATGC (((..(((....))))))	-23.2	33.4
GCTGACGCGAAAGCGAGC (((..(((....))))))	-13.9	47.1
GCTTCGCGAAAGCGTTGC ((..(((....)))..))	-20.3	47.2
GCTTTGCGAAAGCACGGC ((..(((....)))..))	-16.6	41.7
GAAGCCGAAAGGCTTTC ((((((....))).)))	-11.1	54.2
GCTCACGAAAGTGGTAGC ((((((....)))..)))	-19.7	44.7
GGAAACGAAAGTTTATCC ((((((....)))..)))	-12.3	25.6
GCATTGCGAAAGCCGTGC (((..((....))..)))	-22	41.2
GGACGCCGAAAGGCTTCC (((.(((....))).)))	-23.4	53.8
CGGTCCGGAAACGGTCCG (((.(((....))).)))	-40.5	55.6
GCTCGGCGAAAGCCATGC ((..(((....)))..))	-10.7	49.8
GCGTCTCCACGC ((((....))))	-21.4	52
GCGTTTAGACGC ((((....))))	-27.3	54
GTAGCGGGAAACCGCCAC ((.((((....)))).))	-11.7	38.7
GTTGCCGAAAGGCTCAAC ((((((....)))..)))	-7.95	29.8
GAGACGAAAGTCTC (((((....)))))	-23.1	67.1
GCCCTGCGAAAGCAGTGC ((.((((....)))).))	-17.3	58.5
CGCGCGGAAACGCCGGCG ((((((....)))..)))	-22.2	54.3
GCGTGGTGACGC ((((....))))	-17.3	55.1
GTGCCCCGAAAGGGCCAC (((.(((....))).)))	-13.4	51.3
GGGCGCGAAAGCGTTCCC ((((((....)))..)))	-13.7	52.3
GGAGGCGAAAGCCATCC ((((((....))).)))	-14.7	49.4
GGGTTTACGAAAGTACCC (((..(((....))))))	-24.2	41.2
